What was measured:
[1] = tested on: Rattus norvegicus; test: Uptake of radioligand [125I]FIDA1 by cortex in rat after 60 minutes after an intravenous injection is given (average of 3 rats); assay type: ADME, organism-based; conditions: in vivo, 1 h
Summary of the method: (§1)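 Male Sprague–Dawley rats (225–300 g) under ether anesthesia received radioiodinated tracer (8–10 μCi in 0.2 mL saline) into the femoral vein. They were killed by cardiac excision at set times. Cortex, striatum, hippocampus and cerebellum were dissected, weighed and gamma-counted. Results are % dose/gram against diluted injected dose.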

[2] = tested on: Rattus norvegicus; test: Biodistribution of radioligand [125I]-FIDA1 in liver of rat after 2 minutes after an intravenous injection is given (average of 3 rats); assay type: ADME, organism-based; conditions: in vivo
Summary of the method: (§2)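 Male Sprague–Dawley rats (225–300 g) were given 0.2 mL saline containing the radioiodinated ligand (8–10 μCi) into the femoral vein under ether anesthesia. They were killed at set times by cardiac excision. Organs were weighed and γ-counted against diluted aliquots of the injected dose and expressed as % dose/organ. Blood and muscle were taken as 7% and 40% of body weight. Three rats were used per point.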

[3] = tested on: Rattus norvegicus; test: Biodistribution of radioligand [125I]FIDA1 in thyroid of rat after 60 minutes after an intravenous injection is given (average of 3 rats); assay type: ADME, organism-based, Thyroid gland; conditions: in vivo, 1 h; summary of the method: as §2
[4] = tested on: Rattus norvegicus; test: Biodistribution of radioligand [125I]FIDA1 in muscle of rat after 2 minutes after an intravenous injection is given (average of 3 rats); assay type: ADME, organism-based, Muscle tissue; conditions: in vivo; summary of the method: as §2
[5] = tested on: Rattus norvegicus; test: Biodistribution of radioligand [125I]FIDA1 in skin of rat after 120 minutes after an intravenous injection is given (average of 3 rats); assay type: ADME, organism-based, Zone of skin; conditions: in vivo, 2 h; summary of the method: as §2
[6] = tested on: Rattus norvegicus; test: Uptake of radioligand [125I]FIDA1 by cerebellum in rat after 120 minutes after an intravenous injection is given (average of 3 rats); assay type: ADME, organism-based; conditions: in vivo, 2 h; summary of the method: as §1
[7] = tested on: Rattus norvegicus; test: Biodistribution of radioligand [125I]FIDA1 in skin of rat after 2 minutes after an intravenous injection is given (average of 3 rats); assay type: ADME, organism-based, Zone of skin; conditions: in vivo; summary of the method: as §2
[8] = tested on: Rattus norvegicus; test: Biodistribution of radioligand [125I]-FIDA1 in heart of rat after 120 minutes after an intravenous injection is given (average of 3 rats); assay type: ADME, organism-based; conditions: in vivo, 2 h; summary of the method: as §2
[9] = tested on: Rattus norvegicus; test: Uptake of radioligand [125I]FIDA1 by striatum in rat after 120 minutes after an intravenous injection is given (average of 3 rats); assay type: ADME, organism-based; conditions: in vivo, 2 h; summary of the method: as §1
[10] = tested on: Rattus norvegicus; test: Biodistribution of radioligand [125I]FIDA1 in kidney of rat after 120 minutes after an intravenous injection is given (average of 3 rats); assay type: ADME, organism-based; conditions: in vivo, 2 h; summary of the method: as §2
[11] = tested on: Rattus norvegicus; test: Biodistribution of radioligand [125I]FIDA1 in lung of rat after 120 minutes after an intravenous injection is given (average of 3 rats); assay type: ADME, organism-based; conditions: in vivo, 2 h; summary of the method: as §2
[12] = tested on: Rattus norvegicus; test: Uptake of radioligand [125I]-FIDA1 by cortex in rat after 120 minutes after an intravenous injection is given (average of 3 rats); assay type: ADME, organism-based; conditions: in vivo, 2 h; summary of the method: as §1
[13] = tested on: Rattus norvegicus; test: Biodistribution of radioligand [125I]FIDA1 in kidney of rat after 30 minutes after an intravenous injection is given (average of 3 rats); assay type: ADME, organism-based; conditions: in vivo, 0.5 h; summary of the method: as §2
[14] = tested on: Rattus norvegicus; test: Biodistribution of radioligand [125I]FIDA1 in lung of rat after 60 minutes after an intravenous injection is given (average of 3 rats); assay type: ADME, organism-based; conditions: in vivo, 1 h; summary of the method: as §2
[15] = tested on: Rattus norvegicus; test: Biodistribution of radioligand [125I]FIDA1 in lung of rat after 2 minutes after an intravenous injection is given (average of 3 rats); assay type: ADME, organism-based; conditions: in vivo; summary of the method: as §2
[16] = tested on: Rattus norvegicus; test: Biodistribution of radioligand [125I]FIDA1 in thyroid of rat after 120 minutes after an intravenous injection is given (average of 3 rats); assay type: ADME, organism-based, Thyroid gland; conditions: in vivo, 2 h; summary of the method: as §2
[17] = tested on: Rattus norvegicus; test: Biodistribution of radioligand [125I]-FIDA1 in kidney of rat after 2 minutes after an intravenous injection is given (average of 3 rats); assay type: ADME, organism-based; conditions: in vivo; summary of the method: as §2
[18] = tested on: Rattus norvegicus; test: Biodistribution of radioligand [125I]FIDA1 in heart of rat after 2 minutes after an intravenous injection is given (average of 3 rats); assay type: ADME, organism-based; conditions: in vivo; summary of the method: as §2
[19] = tested on: Rattus norvegicus; test: Biodistribution of radioligand [125I]FIDA1 in skin of rat after 60 minutes after an intravenous injection is given (average of 3 rats); assay type: ADME, organism-based, Zone of skin; conditions: in vivo, 1 h; summary of the method: as §2
[20] = tested on: Rattus norvegicus; test: Biodistribution of radioligand [125I]FIDA1 in blood of rat after 30 minutes after an intravenous injection is given (average of 3 rats); assay type: ADME, organism-based; conditions: in vivo, 0.5 h; summary of the method: as §2
[21] = tested on: Rattus norvegicus; test: Uptake of radioligand [125I]FIDA1 by cerebellum in rat after 2 minutes after an intravenous injection is given (average of 3 rats); assay type: ADME, organism-based; conditions: in vivo; summary of the method: as §1
[22] = tested on: Rattus norvegicus; test: Biodistribution of radioligand [125I]FIDA1 in heart of rat after 60 minutes after an intravenous injection is given (average of 3 rats); assay type: ADME, organism-based; conditions: in vivo, 1 h; summary of the method: as §2
[23] = tested on: Rattus norvegicus; test: Uptake of radioligand [125I]FIDA1 by striatum in rat after 60 minutes after an intravenous injection is given (average of 3 rats); assay type: ADME, organism-based; conditions: in vivo, 1 h; summary of the method: as §1
[24] = tested on: Rattus norvegicus; test: Biodistribution of radioligand [125I]FIDA1 in kidney of rat after 60 minutes after an intravenous injection is given (average of 3 rats); assay type: ADME, organism-based; conditions: in vivo, 1 h; summary of the method: as §2
[25] = tested on: Rattus norvegicus; test: Biodistribution of radioligand [125I]FIDA1 in brain of rat after 2 minutes after an intravenous injection is given (average of 3 rats); assay type: ADME, organism-based; conditions: in vivo; summary of the method: as §2
[26] = tested on: Rattus norvegicus; test: Uptake of radioligand [125I]FIDA1 by cortex in rat after 2 minutes after an intravenous injection is given (average of 3 rats); assay type: ADME, organism-based; conditions: in vivo; summary of the method: as §1
[27] = tested on: Rattus norvegicus; test: Biodistribution of radioligand [125I]FIDA1 in liver of rat after 120 minutes after an intravenous injection is given (average of 3 rats); assay type: ADME, organism-based; conditions: in vivo, 2 h; summary of the method: as §2
[28] = tested on: Rattus norvegicus; test: Uptake of radioligand [125I]FIDA1 by cerebellum in rat after 60 minutes after an intravenous injection is given (average of 3 rats); assay type: ADME, organism-based; conditions: in vivo, 1 h; summary of the method: as §1
[29] = tested on: Rattus norvegicus; test: Biodistribution of radioligand [125I]FIDA1 in blood of rat after 2 minutes after an intravenous injection is given (average of 3 rats); assay type: ADME, organism-based; conditions: in vivo; summary of the method: as §2
[30] = tested on: Rattus norvegicus; test: Biodistribution of radioligand [125I]FIDA1 in muscle of rat after 60 minutes after an intravenous injection is given (average of 3 rats); assay type: ADME, organism-based, Muscle tissue; conditions: in vivo, 1 h; summary of the method: as §2
[31] = tested on: Rattus norvegicus; test: Biodistribution of radioligand [125I]FIDA1 in brain of rat after 60 minutes after an intravenous injection is given (average of 3 rats); assay type: ADME, organism-based; conditions: in vivo, 1 h; summary of the method: as §2
[32] = tested on: Rattus norvegicus; test: Biodistribution of radioligand [125I]FIDA1 in spleen of rat after 120 minutes after an intravenous injection is given (average of 3 rats); assay type: ADME, organism-based; conditions: in vivo, 2 h; summary of the method: as §2
[33] = tested on: Rattus norvegicus; test: Biodistribution of radioligand [125I]FIDA1 in liver of rat after 60 minutes after an intravenous injection is given (average of 3 rats); assay type: ADME, organism-based; conditions: in vivo, 1 h; summary of the method: as §2
[34] = tested on: Rattus norvegicus; test: Biodistribution of radioligand [125I]FIDA1 in brain of rat after 120 minutes after an intravenous injection is given (average of 3 rats); assay type: ADME, organism-based; conditions: in vivo, 2 h; summary of the method: as §2
[35] = tested on: Rattus norvegicus; test: Biodistribution of radioligand [125I]FIDA1 in spleen of rat after 60 minutes after an intravenous injection is given (average of 3 rats); assay type: ADME, organism-based; conditions: in vivo, 1 h; summary of the method: as §2
[36] = tested on: Rattus norvegicus; test: Biodistribution of radioligand [125I]FIDA1 in spleen of rat after 2 minutes after an intravenous injection is given (average of 3 rats); assay type: ADME, organism-based; conditions: in vivo; summary of the method: as §2
[37] = tested on: Rattus norvegicus; test: Biodistribution of radioligand [125I]FIDA1 in thyroid of rat after 2 minutes after an intravenous injection is given (average of 3 rats); assay type: ADME, organism-based, Thyroid gland; conditions: in vivo; summary of the method: as §2
[38] = tested on: Rattus norvegicus; test: Biodistribution of radioligand [125I]FIDA1 in blood of rat after 60 minutes after an intravenous injection is given (average of 3 rats); assay type: ADME, organism-based; conditions: in vivo, 1 h; summary of the method: as §2

| SMILES | Dose/g [1] [%] | Dose/organ [2] [%] | Dose/organ [3] [%] | Dose/organ [4] [%] | Dose/organ [5] [%] | Dose/g [6] [%] | Dose/organ [7] [%] | Dose/organ [8] [%] | Dose/g [9] [%] | Dose/organ [10] [%] | Dose/organ [11] [%] | Dose/g [12] [%] | Dose/organ [13] [%] | Dose/organ [14] [%] | Dose/organ [15] [%] | Dose/organ [16] [%] | Dose/organ [17] [%] | Dose/organ [18] [%] | Dose/organ [19] [%] | Dose/organ [20] [%] | further results |
| --- | --- | --- | --- | --- | --- | --- | --- | --- | --- | --- | --- | --- | --- | --- | --- | --- | --- | --- | --- | --- | --- |
| COc1cc(I)cc(C(=O)NC[C@@H]2CCCN2Cc2ccc(F)cc2)c1OC | 0.04 | 19.41 | 0.03 | 11.14 | 5.75 | 0.01 | 6.08 | 0.03 | 0.23 | 0.42 | 0.15 | 0.01 | 2.96 | 0.32 | 7.82 | 0.03 | 6.77 | 1.38 | 8.56 | 0.87 | Dose/g [21]: 0.49%; Dose/organ [22]: 0.06%; Dose/g [23]: 0.37%; Dose/organ [24]: 1.38%; Dose/organ [25]: 0.98%; Dose/g [26]: 0.63%; Dose/organ [27]: 5.71%; Dose/g [28]: 0.03%; Dose/organ [29]: 2.08%; Dose/organ [30]: 4.21%; Dose/organ [31]: 0.1%; Dose/organ [32]: 0.05%; Dose/organ [33]: 10.44%; Dose/organ [34]: 0.05%; Dose/organ [35]: 0.14%; Dose/organ [36]: 1.19%; Dose/organ [37]: 0.07%; Dose/organ [38]: 0.64% |
| CCN1CCC[C@H]1CNC(=O)c1cc(I)cc(OC)c1OCCF | 0.013 | 20.46 | 0.04 | 11.83 | 0.75 | 0.0016 | 8.19 | 0.01 | 0.095 | 0.11 | 0.04 | 0.0014 | 1.42 | 0.14 | 6.53 | 0.03 | 6.18 | 0.81 | 1.76 | 1.91 | Dose/g [21]: 0.16%; Dose/organ [22]: 0.03%; Dose/g [23]: 0.175%; Dose/organ [24]: 0.39%; Dose/organ [25]: 0.41%; Dose/g [26]: 0.25%; Dose/organ [27]: 2.24%; Dose/g [28]: 0.006%; Dose/organ [29]: 3.76%; Dose/organ [30]: 1.96%; Dose/organ [31]: 0.05%; Dose/organ [32]: 0.01%; Dose/organ [33]: 7.08%; Dose/organ [34]: 0.02%; Dose/organ [35]: 0.05%; Dose/organ [36]: 0.7%; Dose/organ [37]: 0.07%; Dose/organ [38]: 0.78% |

Reference: ChEMBL document CHEMBL1126811, “Fluorinated and iodinated dopamine agents: D2 imaging agents for PET and SPECT” (J Med Chem, 1993)
